The record followed here is ChEMBL document CHEMBL1944507, “Structure-activity relationships for amide-, carbamate-, and urea-linked analogues of the tuberculosis drug (6S)-2-nitro-6-{[4-(trifluoromethoxy)benzyl]oxy}-6,7-dihydro-5H-imidazo[2,1-b][1,3]oxazine (PA-824)” (J Med Chem, 2012).

≈ marks a conversion by molar mass, not a printed value.

Format in all cases: functional
For test [1], the system named is Mycobacterium tuberculosis. Put plainly: Antimicrobial activity against Mycobacterium tuberculosis H37Rv ATCC 27294 harboring pFCA-lux AB gene measured under aerobic condition after 8 days by luminescence analysis. As to conditions: H37Rv ATCC 27294, 192 h. In outline: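 MABA: replicating M. tb H37Rv exposed to compound aerobically for 8 days. […] Mean of at least two independent determinations ± SD.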

For test [2], the system named is Mycobacterium tuberculosis. Put plainly: Antimicrobial activity against Mycobacterium tuberculosis H37Rv ATCC 27294 harboring pFCA-lux AB gene measured under anaerobic condition after 11 days by luminescence analysis. The note with it: H37Rv ATCC 27294, 264 h. In outline:
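LORA: luminescence-based low-oxygen-recovery assay on nonreplicating M. tb, 11-day anaerobic exposure. MIC is the mean of at least two independent determinations ± SD.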

Test [3] deals with Mycobacterium tuberculosis. Put plainly: Ratio of MIC for PA-824 to compound MIC for Mycobacterium tuberculosis H37Rv ATCC 27294 harboring pFCA-lux AB gene measured under aerobic condition after 8 days by luminescence analysis.

On to `O=C(Nc1ccc(-c2ccc(C(F)(F)F)nc2)cc1)N[C@@H]1COc2nc([N+](=O)[O-])cn2C1`, for which the MIC in test [1] turned out to be 0.17 µM (≈ 0.0762 µg/mL); in test [2], 17 µM (≈ 7.62 µg/mL).
Take `O=C(Nc1ccc(-c2ccc(F)nc2)cc1)N[C@@H]1COc2nc([N+](=O)[O-])cn2C1`: the minimal inhibitory concentration (MIC) in test [1] worked out at 0.24 µM (≈ 0.0956 µg/mL); in test [2], 11 µM (≈ 4.38 µg/mL).
Taken in the same sequence, the figures for `O=C(Nc1ccc(-c2ccnc(C(F)(F)F)c2)cc1)N[C@@H]1COc2nc([N+](=O)[O-])cn2C1` were 0.36 µM (≈ 0.161 µg/mL) and 13 µM (≈ 5.83 µg/mL).
The matching figures for `O=C(NCc1ccc(-c2ccc(C(F)(F)F)cc2)cc1)N[C@@H]1COc2nc([N+](=O)[O-])cn2C1`: 0.32 µM (≈ 0.148 µg/mL) and more than 32 µM.
Regarding `O=C(NCc1ccc(-c2ccc(F)cc2)cc1)N[C@@H]1COc2nc([N+](=O)[O-])cn2C1`, the MIC in test [1] was 0.11 µM (≈ 0.0453 µg/mL); in test [2], 26 µM (≈ 10.7 µg/mL).
The matching figures for `O=C(COc1ccc(-c2ccc(C(F)(F)F)cc2)cc1)N[C@@H]1COc2nc([N+](=O)[O-])cn2C1`: 0.25 µM (≈ 0.116 µg/mL) and more than 32 µM.
With `O=C(N[C@@H]1COc2nc([N+](=O)[O-])cn2C1)OCc1ccc(-c2ccc(F)cc2)cc1`, the MIC came to 0.085 µM (≈ 0.0351 µg/mL) in test [1] and 4.2 µM (≈ 1.73 µg/mL) in test [2].
As for `O=C(N[C@@H]1COc2nc([N+](=O)[O-])cn2C1)OCc1ccc(-c2ccc(C(F)(F)F)cc2)cc1`, the values for the MIC in test [1] and in test [2] were 0.08 µM (≈ 0.037 µg/mL) and 4.5 µM (≈ 2.08 µg/mL), respectively.
Taken in the same sequence, the figures for `O=C(COc1ccc(-c2ccc(C(F)(F)F)nc2)cc1)N[C@@H]1COc2nc([N+](=O)[O-])cn2C1` were 0.69 µM (≈ 0.32 µg/mL) and 30 µM (≈ 13.9 µg/mL).
The matching figures for `O=C(COc1ccc(-c2ccc(F)nc2)cc1)N[C@@H]1COc2nc([N+](=O)[O-])cn2C1`: 0.69 µM (≈ 0.285 µg/mL) and 31 µM (≈ 12.8 µg/mL).
The matching figures for `O=C(COc1ccc(-c2ccc(OC(F)(F)F)cc2)cc1)N[C@@H]1COc2nc([N+](=O)[O-])cn2C1`: 0.18 µM (≈ 0.0861 µg/mL) and 25 µM (≈ 12 µg/mL).
As to `O=C(COc1ccc(-c2ccc(F)cc2)cc1)N[C@@H]1COc2nc([N+](=O)[O-])cn2C1`, the MIC in test [1] stood at 0.17 µM (≈ 0.0701 µg/mL); in test [2], 26 µM (≈ 10.7 µg/mL).
The matching figures for `O=C(Cc1ccc(-c2ccc(F)nc2)cc1)N[C@@H]1COc2nc([N+](=O)[O-])cn2C1`: 0.68 µM (≈ 0.27 µg/mL) and more than 32 µM.
The matching figures for `O=C(Cc1ccc(-c2ccc(C(F)(F)F)nc2)cc1)N[C@@H]1COc2nc([N+](=O)[O-])cn2C1`: 0.46 µM (≈ 0.206 µg/mL) and more than 32 µM.
As to `O=C(Cc1ccc(-c2ccc(OC(F)(F)F)cc2)cc1)N[C@@H]1COc2nc([N+](=O)[O-])cn2C1`, the results for the MIC in test [1] and in test [2] were 0.22 µM (≈ 0.102 µg/mL) and 5 µM (≈ 2.31 µg/mL), respectively.
Taken in the same sequence, the figures for `O=C(Cc1ccc(-c2ccc(C(F)(F)F)cc2)cc1)N[C@@H]1COc2nc([N+](=O)[O-])cn2C1` were 0.44 µM (≈ 0.196 µg/mL) and 23 µM (≈ 10.3 µg/mL).
Regarding `O=C(Cc1ccc(-c2ccc(F)cc2)cc1)N[C@@H]1COc2nc([N+](=O)[O-])cn2C1`, the MIC came to 0.33 µM (≈ 0.131 µg/mL) in test [1] and 11 µM (≈ 4.36 µg/mL) in test [2].
Taken in the same sequence, the figures for `O=C(CO[C@@H]1COc2nc([N+](=O)[O-])cn2C1)Nc1ccc(OC(F)(F)F)cc1` were 0.24 µM (≈ 0.0965 µg/mL) and 7.8 µM (≈ 3.14 µg/mL).
The matching figures for `CN(C(=O)N(C)[C@@H]1COc2nc([N+](=O)[O-])cn2C1)c1ccc(OC(F)(F)F)cc1`: 12 µM (≈ 4.98 µg/mL) and more than 64 µM.
The matching figures for `O=[N+]([O-])c1cn2c(n1)OC[C@@H](NC(=S)Nc1ccc(OC(F)(F)F)cc1)C2`: 8 µM (≈ 3.23 µg/mL) and more than 64 µM.
As to `O=C(NCc1ccc(OC(F)(F)F)cc1)N[C@@H]1COc2nc([N+](=O)[O-])cn2C1`, the MIC stood at 0.27 µM (≈ 0.108 µg/mL) in test [1] and 4.1 µM (≈ 1.65 µg/mL) in test [2].
With `O=C(Nc1ccc(OC(F)(F)F)cc1)O[C@@H]1COc2nc([N+](=O)[O-])cn2C1`, the MIC turned out to be 0.12 µM (≈ 0.0466 µg/mL) in test [1] and 2.7 µM (≈ 1.05 µg/mL) in test [2]. Besides, in test [3], the Ratio was found to be 4.
Consider `CN(C(=O)O[C@@H]1COc2nc([N+](=O)[O-])cn2C1)c1ccc(OC(F)(F)F)cc1`, for which the MIC in test [1] amounted to 0.21 µM (≈ 0.0845 µg/mL); in test [2], 5.4 µM (≈ 2.17 µg/mL).
The matching figures for `O=C(NCc1ccc(OC(F)(F)F)cc1)O[C@@H]1COc2nc([N+](=O)[O-])cn2C1`: 0.25 µM (≈ 0.101 µg/mL) and 17 µM (≈ 6.84 µg/mL).
As for `O=[N+]([O-])c1cn2c(n1)OC[C@@H](OCc1ccccc1OC(F)(F)F)C2`, the MIC worked out at 1.8 µM (≈ 0.647 µg/mL) in test [1] and 8.6 µM (≈ 3.09 µg/mL) in test [2].
The matching figures for `O=[N+]([O-])c1cn2c(n1)OC[C@@H](OCc1cccc(OC(F)(F)F)c1)C2`: 0.36 µM (≈ 0.129 µg/mL) and 2.1 µM (≈ 0.754 µg/mL).
Taken in the same sequence, the figures for `O=[N+]([O-])c1cn2c(n1)OC[C@@H](NCc1ccc(OC(F)(F)F)cc1)C2` were 0.22 µM (≈ 0.0788 µg/mL) and 5.3 µM (≈ 1.9 µg/mL).
In the case of `O=[N+]([O-])c1cn2c(n1)OC[C@@H](OCc1ccc(OC(F)(F)F)cc1)C2` [PRETOMANID], the MIC in test [1] was determined as 0.5 µM (≈ 0.18 µg/mL); in test [2] it was 2.6 µM (≈ 0.934 µg/mL).

One may read the MIC as the smallest concentration in the dilution series that meets the test's criterion for growth inhibition. Low readings indicate greater potency, high ones weaker potency.
